In ChEMBL document CHEMBL1141199, “N-benzylisatin sulfonamide analogues as potent caspase-3 inhibitors: synthesis, in vitro activity, and molecular modeling studies” (J Med Chem, 2005) one finds IC50 data, which are given here for 28 compounds.

One test addresses Caspase-8 (Homo sapiens, UniProt Q14790). The test is described as follows: Inhibitory activity against caspase 8 using Ac-IETD-AMC substrate. In short, it runs like this:
(§1)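 Substrates at 10 µM: Ac-DEVD-AMC (caspase-3), Ac-VEID-AMC (caspase-6), Ac-IETD-AMC (caspase-8). Serially diluted inhibitors were preincubated 30 min on ice, then run 1–2 h at 37 °C in 5% final DMSO. AMC fluorescence ex 355/em 460 nm. Duplicates; IC50 averaged over three experiments.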

Another test addresses T1, Caspase-1 (Homo sapiens, UniProt P29466).
T1 sequence (P29466 whole entry): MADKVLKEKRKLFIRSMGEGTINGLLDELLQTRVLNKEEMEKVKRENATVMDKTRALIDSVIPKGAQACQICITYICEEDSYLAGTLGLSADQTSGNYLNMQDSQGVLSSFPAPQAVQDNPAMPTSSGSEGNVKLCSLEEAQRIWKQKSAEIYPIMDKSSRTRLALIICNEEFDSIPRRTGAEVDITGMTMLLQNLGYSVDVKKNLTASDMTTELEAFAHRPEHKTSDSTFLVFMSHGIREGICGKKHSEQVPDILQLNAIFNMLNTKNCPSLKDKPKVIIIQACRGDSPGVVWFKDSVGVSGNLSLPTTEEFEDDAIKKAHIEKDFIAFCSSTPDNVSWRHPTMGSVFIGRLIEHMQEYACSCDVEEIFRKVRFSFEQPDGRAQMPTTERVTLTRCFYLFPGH
The test is described as follows: Inhibitory activity against caspase 1 using Ac-YVAD-AMC substrate. In short, it runs like this:
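Substrate solution carried an extra 10 mM 2-mercaptoethanol. Inhibitors in DMSO were preincubated 30 min on ice, then run 1–2 h at 37 °C. AMC was read at ex 355/em 460 nm. Duplicates; IC50 is the mean of three experiments.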

For the next test, the target named is T2, Caspase-6 (Homo sapiens, UniProt P55212).
T2 sequence (P55212 whole entry): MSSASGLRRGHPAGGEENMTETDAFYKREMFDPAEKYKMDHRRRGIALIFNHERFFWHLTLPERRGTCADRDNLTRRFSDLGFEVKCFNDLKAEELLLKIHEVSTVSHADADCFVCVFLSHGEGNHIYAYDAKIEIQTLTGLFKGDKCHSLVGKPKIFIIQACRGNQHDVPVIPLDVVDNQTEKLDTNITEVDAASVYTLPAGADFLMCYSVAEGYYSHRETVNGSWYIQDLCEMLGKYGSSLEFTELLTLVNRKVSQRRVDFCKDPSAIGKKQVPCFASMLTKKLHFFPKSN
The test is described as follows: Inhibitory activity against caspase 6 using Ac-VEID-AMC substrate. In short, it runs like this: as §1

In the next test the target is T3, Caspase-7 (Homo sapiens, UniProt P55210).
T3 sequence (P55210 whole entry): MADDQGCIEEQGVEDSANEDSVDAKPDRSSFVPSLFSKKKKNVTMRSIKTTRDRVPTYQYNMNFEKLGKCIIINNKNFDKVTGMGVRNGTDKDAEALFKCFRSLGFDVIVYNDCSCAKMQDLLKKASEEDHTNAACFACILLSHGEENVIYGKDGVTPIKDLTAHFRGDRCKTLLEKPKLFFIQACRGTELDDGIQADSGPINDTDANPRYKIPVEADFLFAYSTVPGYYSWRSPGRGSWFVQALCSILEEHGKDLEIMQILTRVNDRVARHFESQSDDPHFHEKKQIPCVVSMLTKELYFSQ
The test is described as follows: Inhibitory activity against caspase 7 using Ac-DEVD-AMC substrate. In short, it runs like this:
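Substrate solution held a further 10 mM 2-mercaptoethanol for full activation. Enzyme was used at a linear-range level. DMSO inhibitor dilutions (5% final) were preincubated 30 min on ice, then run 1–2 h at 37 °C. AMC read at 355/460 nm. Duplicates; IC50 is the mean of three runs.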

The target of another test is T4, Caspase-3 (Homo sapiens, UniProt P42574).
T4 sequence (P42574 whole entry): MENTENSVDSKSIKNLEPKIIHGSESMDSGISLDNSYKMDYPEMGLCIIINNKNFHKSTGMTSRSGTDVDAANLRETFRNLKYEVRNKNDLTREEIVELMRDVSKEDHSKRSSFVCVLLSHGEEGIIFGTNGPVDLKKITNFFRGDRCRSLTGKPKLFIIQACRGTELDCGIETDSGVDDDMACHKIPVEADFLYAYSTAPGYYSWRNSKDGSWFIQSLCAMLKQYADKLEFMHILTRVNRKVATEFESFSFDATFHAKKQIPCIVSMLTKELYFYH
The test is described as follows: Inhibitory activity against caspase 3 using Ac-DEVD-AMC substrate. In short, it runs like this: as §1

Sequence of Caspase-8 (Q14790 217-374 limits assumed): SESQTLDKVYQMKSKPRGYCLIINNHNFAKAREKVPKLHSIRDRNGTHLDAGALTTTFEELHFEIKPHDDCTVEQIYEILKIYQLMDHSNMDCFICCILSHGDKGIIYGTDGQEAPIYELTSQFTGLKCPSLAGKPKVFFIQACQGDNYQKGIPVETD
Sequence of Caspase-8 (Q14790 385-479 limits assumed): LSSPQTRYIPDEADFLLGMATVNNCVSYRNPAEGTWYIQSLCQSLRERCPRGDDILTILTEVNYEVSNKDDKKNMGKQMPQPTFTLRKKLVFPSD

Usually IC50 stands for the concentration that gives 50% inhibition. Lower therefore signals greater potency. As for `O=C1C(=O)N(Cc2ccnc(F)c2)c2ccc(S(=O)(=O)N3CC[C@H]3COc3ccccc3)cc21`, the IC50 at Caspase-8 is greater than 50 µM; against Caspase-1 it was greater than 50 µM; on Caspase-6 it was greater than 5 µM.
Take `O=C1Nc2ccc(S(=O)(=O)N3CCC[C@H]3COc3ccncc3)cc2C1=O`: the IC50 on Caspase-7 is 0.142 µM; at Caspase-8 it was greater than 50 µM; at Caspase-3, 0.0204 µM; at Caspase-1, greater than 5 µM; on Caspase-6 it was greater than 5 µM.
As to `O=C1Nc2ccc(S(=O)(=O)N3CCC[C@H]3COc3cccnc3)cc2C1=O`, the IC50 is 0.215 µM at Caspase-7; greater than 50 µM at Caspase-8; 0.0583 µM at Caspase-3; greater than 5 µM on Caspase-1; greater than 5 µM against Caspase-6.
Regarding `O=C1C(=O)N(Cc2ccccc2)c2ccc(S(=O)(=O)N3CCC[C@H]3COc3cccnc3)cc21`, the IC50 was 0.0141 µM against Caspase-7; greater than 50 µM at Caspase-8; 0.0052 µM on Caspase-3; greater than 10 µM against Caspase-1; greater than 5 µM at Caspase-6.
For `O=C1C(=O)N(Cc2ccc(F)cc2)c2ccc(S(=O)(=O)N3CCC[C@H]3COc3cccnc3)cc21` the same measures were 0.0151 µM, greater than 50 µM, 0.0084 µM, greater than 10 µM and greater than 5 µM.
For `CSc1ccc(CN2C(=O)C(=O)c3cc(S(=O)(=O)N4CCC[C@H]4COc4cccnc4)ccc32)cc1` the same measures were 0.0233 µM, greater than 50 µM, 0.0044 µM, greater than 50 µM and greater than 5 µM.
The matching figures for `CSc1ccc(CN2C(=O)C(=O)c3cc(S(=O)(=O)N4CCC[C@H]4COc4ccccc4)ccc32)cc1`: 0.041 µM, greater than 50 µM, 0.0124 µM, greater than 50 µM and greater than 5 µM.
`CC(=O)Oc1ccc(CN2C(=O)C(=O)c3cc(S(=O)(=O)N4CCC[C@H]4COc4ccccc4)ccc32)cc1`: the IC50 against Caspase-7 was 0.0348 µM; on Caspase-8, greater than 50 µM; on Caspase-3 it was 0.012 µM; against Caspase-1 it was greater than 50 µM; against Caspase-6 it was greater than 5 µM.
With `O=C1C(=O)N(Cc2ccccc2F)c2ccc(S(=O)(=O)N3CC[C@H]3COc3ccccc3)cc21`, the IC50 against Caspase-8 was greater than 50 µM; on Caspase-1 it was greater than 10 µM; against Caspase-6, greater than 5 µM.
The matching figures for `O=C1C(=O)N(Cc2ccc(F)nc2)c2ccc(S(=O)(=O)N3CCC[C@H]3COc3ccccc3)cc21`: greater than 50 µM, greater than 50 µM and greater than 5 µM.
For the compound `COc1ccc(CN2C(=O)C(=O)c3cc(S(=O)(=O)N4CCC[C@H]4COc4ccccc4)ccc32)cc1`, the IC50 on Caspase-7 is 0.0218 µM; at Caspase-8, greater than 50 µM; at Caspase-3, 0.0145 µM; at Caspase-1 it was greater than 10 µM; at Caspase-6 it was greater than 5 µM.
For `O=C1Nc2ccc(S(=O)(=O)N3CC[C@H]3COc3ccccc3)cc2C1=O`, the IC50 against Caspase-8 is greater than 50 µM; at Caspase-1, greater than 10 µM; on Caspase-6, greater than 5 µM.
The matching figures for `O=C1C(=O)N(Cc2ccccc2)c2ccc(S(=O)(=O)N3CC[C@H]3COc3ccccc3)cc21`: greater than 50 µM, greater than 10 µM and greater than 5 µM.
As for `COc1ccc(CN2C(=O)C(=O)c3cc(S(=O)(=O)N4CC[C@H]4COc4ccccc4)ccc32)cc1`, the IC50 was greater than 50 µM against Caspase-8, greater than 50 µM against Caspase-1 and greater than 5 µM against Caspase-6.
`O=C1C(=O)N(Cc2ccc(F)cc2)c2ccc(S(=O)(=O)N3CC[C@H]3COc3ccccc3)cc21`: the IC50 at Caspase-8 is greater than 50 µM; on Caspase-1 it was greater than 10 µM; against Caspase-6 it was greater than 5 µM.
The matching figures for `O=C1C(=O)N(Cc2ccc(O)cc2)c2ccc(S(=O)(=O)N3CCC[C@H]3COc3ccccc3)cc21`: greater than 50 µM, greater than 5 µM and greater than 5 µM.
Take `CN1C(=O)C(=O)c2cc(S(=O)(=O)N3CCC[C@H]3COc3ccccc3)ccc21`: the IC50 against Caspase-7 is 0.31 µM; against Caspase-8, greater than 50 µM; at Caspase-3, 0.119 µM; against Caspase-1, greater than 20 µM; on Caspase-6, greater than 5 µM.
As for `O=C1C(=O)N(Cc2ccc(F)nc2)c2ccc(S(=O)(=O)N3CC[C@H]3COc3ccccc3)cc21`, the IC50 against Caspase-8 was greater than 50 µM; at Caspase-1 it was greater than 50 µM; on Caspase-6 it was greater than 5 µM.
On to `O=C1C(=O)N(Cc2cccc(F)n2)c2ccc(S(=O)(=O)N3CC[C@H]3COc3ccccc3)cc21`, for which the IC50 against Caspase-8 is greater than 50 µM; at Caspase-1 it was greater than 10 µM; on Caspase-6, greater than 5 µM.
For `CN1C(=O)C(=O)c2cc(S(=O)(=O)N3CC[C@H]3COc3ccccc3)ccc21` the same measures were greater than 50 µM, greater than 10 µM and greater than 5 µM.
As for `CN1C(=O)C(=O)c2cc(S(=O)(=O)N3CCC[C@H]3COc3cccnc3)ccc21`, the IC50 against Caspase-7 is 0.0949 µM; on Caspase-8, greater than 50 µM; on Caspase-3, 0.0233 µM; at Caspase-1, greater than 10 µM; on Caspase-6, greater than 5 µM.
As for `COc1ccc(CN2C(=O)C(=O)c3cc(S(=O)(=O)N4CCC[C@H]4COc4cccnc4)ccc32)cc1`, the IC50 against Caspase-7 was 0.0151 µM; against Caspase-8, greater than 50 µM; against Caspase-3 it was 0.0039 µM; at Caspase-1 it was greater than 10 µM; on Caspase-6, greater than 5 µM.
The matching figures for `O=C1C(=O)N(Cc2ccc(F)cc2)c2ccc(S(=O)(=O)N3CCC[C@H]3COc3ccccc3)cc21`: 0.023 µM, greater than 50 µM, 0.0121 µM, greater than 50 µM and greater than 5 µM.
For the compound `O=C1C(=O)N(Cc2cccc(F)n2)c2ccc(S(=O)(=O)N3CCC[C@H]3COc3ccccc3)cc21`, the IC50 at Caspase-8 is greater than 50 µM; on Caspase-1 it was greater than 50 µM; on Caspase-6, greater than 5 µM.
Consider `O=C1C(=O)N(Cc2ccnc(F)c2)c2ccc(S(=O)(=O)N3CCC[C@H]3COc3ccccc3)cc21`, for which the IC50 against Caspase-8 is greater than 50 µM; against Caspase-1, greater than 50 µM; against Caspase-6, greater than 5 µM.
Turning to `CSc1ccc(CN2C(=O)C(=O)c3cc(S(=O)(=O)N4CC[C@H]4COc4ccccc4)ccc32)cc1`, the results for the concentration for half-maximal inhibition (IC50) at Caspase-8, against Caspase-1 and on Caspase-6 were greater than 50 µM, greater than 50 µM and greater than 5 µM, respectively.
Turning to `O=C1C(=O)N(Cc2ccccc2)c2ccc(S(=O)(=O)N3CCC[C@H]3COc3ccccc3)cc21`, the IC50 against Caspase-8 is greater than 50 µM; on Caspase-1 it was greater than 10 µM; against Caspase-6, greater than 5 µM.
The matching figures for `O=C1Nc2ccc(S(=O)(=O)N3CCC[C@H]3COc3ccccc3)cc2C1=O`: greater than 50 µM, greater than 10 µM and greater than 5 µM.
